Data taken from ChEMBL document CHEMBL1147862, “Studies on synthesis and pharmacological activities of 3,6-disubstituted-1,2,4-triazolo[3,4-b]-1,3,4-thiadiazoles and their dihydro analogues” (2007).

What was measured:
Assay type in all cases: functional
Pseudomonas aeruginosa [1] = assay: Antibacterial activity against Pseudomonas aeruginosa at 10 ug/ml by agar plate diffusion technique; details: read-out: IZ
Staphylococcus aureus [2] = assay: Antibacterial activity against Staphylococcus aureus at 20 ug/ml by agar plate diffusion technique; details: read-out: IZ
Candida albicans [3] = assay: Antifungal activity against Candida albicans at 10 ug/ml by paper disc method; details: read-out: IZ
Candida albicans [4] = assay: Antifungal activity against Candida albicans at 30 ug/ml by paper disc method; details: read-out: IZ
Bacillus subtilis [5] = assay: Antibacterial activity against Bacillus subtilis at 10 ug/ml by agar plate diffusion technique; details: read-out: IZ
Escherichia coli [6] = assay: Antibacterial activity against Escherichia coli at 10 ug/ml by agar plate diffusion technique; details: read-out: IZ
Rattus norvegicus [7] = assay: Antiinflammatory activity in Wistar Albino rat assessed as inhibition of carrageenan-induced paw oedema at 20 mg/kg after 4 hrs relative to control
Summary of the method: (§1)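 Wistar albino rats, 150–200 g, six per group, dosed orally with a 20 mg/kg suspension; control gets 0.1 ml 1% gum acacia. After 30 min, 0.1 ml 1% carrageenan in saline is injected subplantar into the right hind paw. Paw volume is read by plethysmograph at 0–4 h. Inhibition = 100(1 − Vtest/Vcontrol) on mean volume increase.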

Bacillus subtilis [8] = assay: Antibacterial activity against Bacillus subtilis at 20 ug/ml by agar plate diffusion technique; details: read-out: IZ
Mus musculus [9] = assay: Analgesic activity in Swiss mouse assessed as increase in reaction time at 20 mg/kg, po after 90 mins by Eddy's hot plate technique
Summary of the method: (§2)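 Swiss mice of either sex, 25–35 g, placed one at a time on a hot plate held at 55 °C. End point is paw licking or jumping, whichever comes first, with a 15 s cut-off to avoid paw injury. Reaction time is recorded and reported as percent increase in reaction time.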

Candida albicans [10] = assay: Antifungal activity against Candida albicans at 20 ug/ml by paper disc method; details: read-out: IZ
Aspergillus niger [11] = assay: Antifungal activity against Aspergillus niger at 10 ug/ml by paper disc method; details: read-out: IZ
Staphylococcus aureus [12] = assay: Antibacterial activity against Staphylococcus aureus at 30 ug/ml by agar plate diffusion technique; details: read-out: IZ
Pseudomonas aeruginosa [13] = assay: Antibacterial activity against Pseudomonas aeruginosa at 30 ug/ml by agar plate diffusion technique; details: read-out: IZ
Rattus norvegicus [14] = assay: Antiinflammatory activity in Wistar Albino rat assessed as inhibition of carrageenan-induced paw oedema at 20 mg/kg after 2 hrs relative to control; summary of the method: as §1
Mus musculus [15] = assay: Analgesic activity in Swiss mouse assessed as increase in reaction time at 20 mg/kg, po after 60 mins by Eddy's hot plate technique; summary of the method: as §2
Escherichia coli [16] = assay: Antibacterial activity against Escherichia coli at 30 ug/ml by agar plate diffusion technique; details: read-out: IZ
Aspergillus niger [17] = assay: Antifungal activity against Aspergillus niger at 20 ug/ml by paper disc method; details: read-out: IZ
Rattus norvegicus [18] = assay: Antiinflammatory activity in Wistar Albino rat assessed as inhibition of carrageenan-induced paw oedema at 20 mg/kg after 3 hrs relative to control; summary of the method: as §1
Rattus norvegicus [19] = assay: Antiinflammatory activity in Wistar Albino rat assessed as inhibition of carrageenan-induced paw oedema at 20 mg/kg after 1 hr relative to control; summary of the method: as §1
Escherichia coli [20] = assay: Antibacterial activity against Escherichia coli at 20 ug/ml by agar plate diffusion technique; details: read-out: IZ
Aspergillus niger [21] = assay: Antifungal activity against Aspergillus niger at 30 ug/ml by paper disc method; details: read-out: IZ
Bacillus subtilis [22] = assay: Antibacterial activity against Bacillus subtilis at 30 ug/ml by agar plate diffusion technique; details: read-out: IZ
Mus musculus [23] = assay: Analgesic activity in Swiss mouse assessed as increase in reaction time at 20 mg/kg, po after 30 mins by Eddy's hot plate technique; summary of the method: as §2
Pseudomonas aeruginosa [24] = assay: Antibacterial activity against Pseudomonas aeruginosa at 20 ug/ml by agar plate diffusion technique; details: read-out: IZ
Staphylococcus aureus [25] = assay: Antibacterial activity against Staphylococcus aureus at 10 ug/ml by agar plate diffusion technique; details: read-out: IZ

Row | Compound | zone of inhibition at 10 µg/mL (Pseudomonas aeruginosa [1]) | zone of inhibition at 20 µg/mL (Staphylococcus aureus [2]) | zone of inhibition at 10 µg/mL (Candida albicans [3]) | zone of inhibition at 30 µg/mL (Candida albicans [4]) | zone of inhibition at 10 µg/mL (Bacillus subtilis [5]) | zone of inhibition at 10 µg/mL (Escherichia coli [6]) | inhibition in vivo at 20 mg/kg (Rattus norvegicus [7]) | zone of inhibition at 20 µg/mL (Bacillus subtilis [8]) | Activity (Mus musculus [9]) | zone of inhibition at 20 µg/mL (Candida albicans [10]) | zone of inhibition at 10 µg/mL (Aspergillus niger [11]) | zone of inhibition at 30 µg/mL (Staphylococcus aureus [12]) | zone of inhibition at 30 µg/mL (Pseudomonas aeruginosa [13]) | inhibition in vivo at 20 mg/kg (Rattus norvegicus [14]) | Activity (Mus musculus [15]) | zone of inhibition at 30 µg/mL (Escherichia coli [16]) | zone of inhibition at 20 µg/mL (Aspergillus niger [17]) | inhibition in vivo at 20 mg/kg (Rattus norvegicus [18]) | inhibition in vivo at 20 mg/kg (Rattus norvegicus [19]) | zone of inhibition at 20 µg/mL (Escherichia coli [20]) | other results
1 | COc1ccc(Cl)c(-c2nnc3sc(-c4cc(-c5ccccc5)nc5ccccc45)nn23)c1 | 6.72 mm | 10.1 mm | 5.64 mm | 18.8 mm | 6.82 mm | 6.86 mm | 24.5% | 11.2 mm | 26.85% | 12.8 mm | 6.04 mm | 16.4 mm | 15.5 mm | 17.2% | 15.68% | 16.5 mm | 11.6 mm | 20.1% | 11.6% | 11.7 mm | zone of inhibition at 30 µg/mL (Aspergillus niger [21]): 17.6 mm; zone of inhibition at 30 µg/mL (Bacillus subtilis [22]): 16.2 mm; Activity (Mus musculus [23]): 5.34%; zone of inhibition at 20 µg/mL (Pseudomonas aeruginosa [24]): 11.4 mm; zone of inhibition at 10 µg/mL (Staphylococcus aureus [25]): 5.82 mm
2 | COc1ccc(Cc2nnc3n2NC(c2cccn2C)S3)cc1OC (stereo not given) | 4.12 mm | 5.92 mm | 4.18 mm | 12.1 mm | 3.3 mm | 3.95 mm | 19.9% | 6.3 mm | 19.24% | 7.1 mm | 4.35 mm | 10.6 mm | 11.4 mm | 15.8% | 10.24% | 10.2 mm | 7.9 mm | 18.4% | 13.4% | 6.71 mm | zone of inhibition at 30 µg/mL (Aspergillus niger [21]): 12.6 mm; zone of inhibition at 30 µg/mL (Bacillus subtilis [22]): 9.12 mm; Activity (Mus musculus [23]): 5.62%; zone of inhibition at 20 µg/mL (Pseudomonas aeruginosa [24]): 7.48 mm; zone of inhibition at 10 µg/mL (Staphylococcus aureus [25]): 3.74 mm
3 | COc1ccc(Cl)c(-c2nnc3sc(Cc4c(C)[nH]c5ccc(OC)cc45)nn23)c1 | 4.15 mm | 8.12 mm | 4.35 mm | 11.7 mm | 4.12 mm | 4.26 mm | 32.7% | 7.18 mm | 35.24% | 8.72 mm | 4.56 mm | 12.1 mm | 12.4 mm | 20% | 28.54% | 12.3 mm | 8.24 mm | 26.1% | 11.3% | 7.28 mm | zone of inhibition at 30 µg/mL (Aspergillus niger [21]): 12.3 mm; zone of inhibition at 30 µg/mL (Bacillus subtilis [22]): 11.9 mm; Activity (Mus musculus [23]): 19.48%; zone of inhibition at 20 µg/mL (Pseudomonas aeruginosa [24]): 7.92 mm; zone of inhibition at 10 µg/mL (Staphylococcus aureus [25]): 4.17 mm
